Assays:
[1] = molecular target: T1, Neuronal acetylcholine receptor subunit alpha-7 (Homo sapiens, UniProt P36544); experiment: Agonist activity at alpha7 nAChR; format: functional
[2] = molecular target: T1, Neuronal acetylcholine receptor subunit alpha-7; experiment: Agonist activity at human alpha7 nAChR relative to control; format: functional
[3] = molecular target: T2, 5-hydroxytryptamine receptor 3A (Homo sapiens, UniProt P46098); experiment: Binding affinity to human 5HT3A receptor
T2 sequence (P46098 whole entry): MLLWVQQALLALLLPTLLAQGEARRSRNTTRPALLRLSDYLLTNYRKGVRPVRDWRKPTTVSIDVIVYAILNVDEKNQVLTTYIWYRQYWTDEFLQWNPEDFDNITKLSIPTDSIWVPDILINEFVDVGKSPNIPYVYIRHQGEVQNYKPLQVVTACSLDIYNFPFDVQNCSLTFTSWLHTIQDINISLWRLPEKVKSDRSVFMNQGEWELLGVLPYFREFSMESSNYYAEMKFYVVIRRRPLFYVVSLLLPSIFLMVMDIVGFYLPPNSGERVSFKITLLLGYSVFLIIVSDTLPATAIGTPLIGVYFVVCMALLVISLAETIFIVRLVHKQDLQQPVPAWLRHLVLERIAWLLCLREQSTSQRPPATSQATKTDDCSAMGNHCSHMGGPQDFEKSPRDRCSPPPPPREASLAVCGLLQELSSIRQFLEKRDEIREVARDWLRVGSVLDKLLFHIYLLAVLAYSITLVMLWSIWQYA

[4] = molecular target: T1, Neuronal acetylcholine receptor subunit alpha-7; experiment: Agonist activity at human alpha7 nAChR; format: functional
[5] = molecular target: T3, Neuronal acetylcholine receptor; alpha4/beta2 (Homo sapiens, UniProt P17787+P43681); experiment: Binding affinity to human alpha4beta2 nAChR; format: protein-complex assay
T3 sequence (P17787 whole entry): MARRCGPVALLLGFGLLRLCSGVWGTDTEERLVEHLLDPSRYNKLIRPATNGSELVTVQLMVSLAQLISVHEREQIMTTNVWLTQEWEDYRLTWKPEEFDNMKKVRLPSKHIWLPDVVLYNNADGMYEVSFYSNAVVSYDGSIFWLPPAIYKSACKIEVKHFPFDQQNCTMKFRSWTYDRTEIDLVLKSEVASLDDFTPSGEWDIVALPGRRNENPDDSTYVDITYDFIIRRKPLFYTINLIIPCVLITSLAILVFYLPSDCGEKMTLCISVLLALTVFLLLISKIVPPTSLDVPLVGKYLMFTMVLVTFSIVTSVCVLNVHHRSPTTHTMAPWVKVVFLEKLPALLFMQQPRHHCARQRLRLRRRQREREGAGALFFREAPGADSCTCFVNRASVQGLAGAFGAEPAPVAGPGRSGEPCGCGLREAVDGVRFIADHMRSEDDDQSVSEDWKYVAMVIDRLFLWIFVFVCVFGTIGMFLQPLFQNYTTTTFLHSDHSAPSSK
T3 sequence (P43681 whole entry): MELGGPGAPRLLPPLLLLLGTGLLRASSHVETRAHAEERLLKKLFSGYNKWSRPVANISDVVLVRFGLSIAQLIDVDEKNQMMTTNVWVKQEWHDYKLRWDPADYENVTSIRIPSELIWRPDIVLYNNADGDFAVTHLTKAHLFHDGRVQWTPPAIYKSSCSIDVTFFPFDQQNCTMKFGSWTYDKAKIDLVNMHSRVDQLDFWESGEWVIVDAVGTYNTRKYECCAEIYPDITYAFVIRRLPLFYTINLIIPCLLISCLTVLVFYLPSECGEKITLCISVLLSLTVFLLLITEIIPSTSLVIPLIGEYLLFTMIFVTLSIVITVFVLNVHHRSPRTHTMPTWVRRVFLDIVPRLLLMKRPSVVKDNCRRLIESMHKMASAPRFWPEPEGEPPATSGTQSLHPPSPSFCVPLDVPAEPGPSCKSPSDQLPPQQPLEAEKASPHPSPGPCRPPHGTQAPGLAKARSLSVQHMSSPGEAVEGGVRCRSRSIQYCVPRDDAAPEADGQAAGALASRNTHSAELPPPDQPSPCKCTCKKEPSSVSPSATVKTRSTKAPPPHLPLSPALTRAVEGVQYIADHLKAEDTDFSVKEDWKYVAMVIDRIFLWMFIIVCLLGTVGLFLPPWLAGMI

[6] = molecular target: T1, Neuronal acetylcholine receptor subunit alpha-7; experiment: Binding affinity to alpha7 nAChR
[7] = molecular target: T1, Neuronal acetylcholine receptor subunit alpha-7; experiment: Agonist activity at alpha7 nAChR at 32 uM; format: functional
[8] = molecular target: T2, 5-hydroxytryptamine receptor 3A; experiment: Binding affinity to 5HT3 receptor
[9] = molecular target: T2, 5-hydroxytryptamine receptor 3A; experiment: Inhibition of 5HT3 receptor
Cytochrome P450 2D6 = Cytochrome P450 2D6 (Homo sapiens, UniProt P10635); experiment: Inhibition of CYP2D6; format: ADME
Chain of Cytochrome P450 2D6 (P10635 whole entry): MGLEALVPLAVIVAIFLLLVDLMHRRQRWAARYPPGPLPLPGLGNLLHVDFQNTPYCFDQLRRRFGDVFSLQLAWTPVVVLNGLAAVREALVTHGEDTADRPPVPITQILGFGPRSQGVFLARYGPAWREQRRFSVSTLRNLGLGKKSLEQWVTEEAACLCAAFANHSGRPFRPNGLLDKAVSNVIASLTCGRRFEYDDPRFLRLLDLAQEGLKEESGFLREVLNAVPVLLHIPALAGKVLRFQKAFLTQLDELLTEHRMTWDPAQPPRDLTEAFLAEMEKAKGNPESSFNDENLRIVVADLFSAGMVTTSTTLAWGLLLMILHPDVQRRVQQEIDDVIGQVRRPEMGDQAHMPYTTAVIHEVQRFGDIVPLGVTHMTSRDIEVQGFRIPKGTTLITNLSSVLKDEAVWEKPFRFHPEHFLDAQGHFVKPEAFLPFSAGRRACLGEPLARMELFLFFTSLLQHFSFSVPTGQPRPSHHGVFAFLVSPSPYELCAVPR

[10] = molecular target: T3, Neuronal acetylcholine receptor; alpha4/beta2; experiment: Binding affinity to alpha4beta2 nAChR; format: protein-complex assay
[11] = molecular target: T4, 5-hydroxytryptamine receptor 3A (Homo sapiens) (UniProt P46098); experiment: Binding affinity to human 5HT3 receptor at 10 uM by radioligand binding assay
T4 sequence (whole entry): T2 sequence (P46098 whole entry)

[12] = molecular target: T1, Neuronal acetylcholine receptor subunit alpha-7; experiment: Intrinsic activity at human alpha7 nAChR expressed in GH4C1 cells relative to acetylcholine; format: cell-based; settings: GH4-C1
[13] = molecular target: T1, Neuronal acetylcholine receptor subunit alpha-7; experiment: Partial agonist activity at human alpha7 nAChR expressed in GH4C1 cells relative to acetylcholine; format: functional, cell-based, GH4-C1
[14] = molecular target: T1, Neuronal acetylcholine receptor subunit alpha-7; experiment: Intrinsic activity at human alpha7 nAChR expressed in Xenopus oocytes relative to acetylcholine; format: cell-based; settings: Oocyte
[15] = molecular target: T1, Neuronal acetylcholine receptor subunit alpha-7; experiment: Agonist activity at human alpha7 nAChR expressed in GH4C1 cells assessed as potentiation of nicotine-induced calcium signal; format: functional, cell-based, GH4-C1
[16] = molecular target: T1, Neuronal acetylcholine receptor subunit alpha-7; experiment: Agonist activity at human alpha7 nAChR expressed in GH4C1 cells assessed as potentiation of nicotine-induced calcium signal relative to control; format: functional, cell-based; settings: GH4-C1
[17] = molecular target: T1, Neuronal acetylcholine receptor subunit alpha-7; experiment: Agonist activity at human alpha7 nAChR expressed in Xenopus oocytes relative to acetylcholine; format: functional, cell-based; settings: Oocyte
[18] = molecular target: T1, Neuronal acetylcholine receptor subunit alpha-7; experiment: Displacement of [3H]-MLA from alpha7 nAChR
[19] = molecular target: T1, Neuronal acetylcholine receptor subunit alpha-7; experiment: Agonist activity at human alpha7 nAChR expressed in Xenopus oocyte; format: functional
[20] = molecular target: T1, Neuronal acetylcholine receptor subunit alpha-7; experiment: Displacement of [3H]A-585539 from alpha7 nAChR human cortex
[21] = molecular target: T5, Neuronal acetylcholine receptor subunit alpha-7 (Rattus norvegicus, UniProt Q05941); experiment: Agonist activity at rat alpha7 nAchR expressed in Xenopus oocyte; format: functional
T5 sequence (Q05941 whole entry): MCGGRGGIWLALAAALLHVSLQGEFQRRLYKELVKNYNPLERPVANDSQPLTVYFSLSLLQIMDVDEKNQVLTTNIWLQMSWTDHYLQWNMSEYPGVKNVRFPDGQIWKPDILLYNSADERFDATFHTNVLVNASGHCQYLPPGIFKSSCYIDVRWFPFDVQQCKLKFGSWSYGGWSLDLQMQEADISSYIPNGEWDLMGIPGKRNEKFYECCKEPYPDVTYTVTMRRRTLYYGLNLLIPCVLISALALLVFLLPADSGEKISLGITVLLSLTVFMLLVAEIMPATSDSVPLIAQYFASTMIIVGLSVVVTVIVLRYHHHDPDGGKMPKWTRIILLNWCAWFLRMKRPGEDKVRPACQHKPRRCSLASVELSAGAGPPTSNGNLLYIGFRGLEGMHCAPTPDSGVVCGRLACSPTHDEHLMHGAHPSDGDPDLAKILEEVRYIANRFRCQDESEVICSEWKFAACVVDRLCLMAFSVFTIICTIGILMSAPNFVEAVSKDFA

[22] = molecular target: T5, Neuronal acetylcholine receptor subunit alpha-7; experiment: Displacement of [3H]A-585539 from alpha7 nAChR rat cortex
[23] = molecular target: Neuronal acetylcholine receptor subunit alpha-7 (Rattus norvegicus) (UniProt Q05941); experiment: Agonist activity at rat alpha7 nAchR expressed in Xenopus oocyte relative to acetylcholine; format: functional
Chain of Neuronal acetylcholine receptor subunit alpha-7 (Rattus norvegicus) (Q05941 whole entry): as above

[24] = molecular target: T2, 5-hydroxytryptamine receptor 3A; experiment: Binding affinity to human recombinant 5HT3 receptor
[25] = molecular target: T5, Neuronal acetylcholine receptor subunit alpha-7; experiment: Agonist activity at rat recombinant alpha7 nAChR; format: functional
[26] = Selectivity ratio of alpha3 nAchR to alpha7 nAchR
[27] = molecular target: T5, Neuronal acetylcholine receptor subunit alpha-7; experiment: Displacement of [3H]-MLA from alpha7 nAChR in rat brain membranes; format: cell membranes
Rattus norvegicus [28] = experiment: Procognitive effect in po dosed rat assessed as episodic memories by novel object recognition test; format: functional; settings: read-out: MED
Procedure, shortened: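 Rats dosed orally (po) in a novel object recognition test of episodic memory. Reported as minimum effective dose (MED), in mg/kg.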

[29] = molecular target: T2, 5-hydroxytryptamine receptor 3A; experiment: Antagonist activity at 5HT3 receptor expressed in Xenopus oocyte; format: functional
Rattus norvegicus [30] = experiment: Sensory gating restoration in phencyclidine-induced impairment ip dosed rat schizophrenia model; format: functional; settings: read-out: MED
Procedure, shortened: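 Young and aged rats with phencyclidine-induced impairment, a model of sensory gating restoration in schizophrenia. Intraperitoneal dosing. Reported as minimum effective dose (MED), in mg/kg ip.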

[31] = molecular target: 5-hydroxytryptamine receptor 3A (Mus musculus) (UniProt P23979); experiment: Antagonist activity at 5HT3 receptor expressed in N1E115 cells
Chain of 5-hydroxytryptamine receptor 3A (Mus musculus) (P23979 whole entry, looked up): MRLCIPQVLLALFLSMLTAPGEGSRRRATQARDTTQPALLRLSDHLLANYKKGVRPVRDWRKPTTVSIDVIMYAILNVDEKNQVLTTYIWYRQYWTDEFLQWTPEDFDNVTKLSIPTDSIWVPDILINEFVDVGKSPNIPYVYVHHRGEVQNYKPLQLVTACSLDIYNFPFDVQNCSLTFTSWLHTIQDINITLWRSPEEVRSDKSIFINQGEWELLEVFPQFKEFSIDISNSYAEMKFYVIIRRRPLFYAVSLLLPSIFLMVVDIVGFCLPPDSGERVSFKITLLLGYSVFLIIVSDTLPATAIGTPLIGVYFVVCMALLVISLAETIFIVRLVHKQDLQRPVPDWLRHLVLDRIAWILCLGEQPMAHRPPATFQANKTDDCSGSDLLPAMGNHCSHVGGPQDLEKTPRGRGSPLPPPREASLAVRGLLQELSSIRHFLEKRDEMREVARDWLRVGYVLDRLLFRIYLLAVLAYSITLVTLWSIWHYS

[32] = molecular target: T1, Neuronal acetylcholine receptor subunit alpha-7; experiment: Agonist activity at human alpha7 nAChR expressed in QM7 cells; format: functional, cell-based
[33] = molecular target: T1, Neuronal acetylcholine receptor subunit alpha-7; experiment: Binding affinity to human alpha7 nAchR
Rattus norvegicus [34] = species: Rattus norvegicus; experiment: Procognitive effect in rat assessed as spartial reference memories by novel object recognition test; format: functional; settings: read-out: MED
[35] = molecular target: Neuronal acetylcholine receptor subunit alpha-7 (Macaca mulatta) (UniProt Q866A2); experiment: Agonist activity at wild type monkey alpha7 nAChR by whole cell patch clamp assay relative to control; format: functional
Chain of Neuronal acetylcholine receptor subunit alpha-7 (Macaca mulatta) (Q866A2 whole entry): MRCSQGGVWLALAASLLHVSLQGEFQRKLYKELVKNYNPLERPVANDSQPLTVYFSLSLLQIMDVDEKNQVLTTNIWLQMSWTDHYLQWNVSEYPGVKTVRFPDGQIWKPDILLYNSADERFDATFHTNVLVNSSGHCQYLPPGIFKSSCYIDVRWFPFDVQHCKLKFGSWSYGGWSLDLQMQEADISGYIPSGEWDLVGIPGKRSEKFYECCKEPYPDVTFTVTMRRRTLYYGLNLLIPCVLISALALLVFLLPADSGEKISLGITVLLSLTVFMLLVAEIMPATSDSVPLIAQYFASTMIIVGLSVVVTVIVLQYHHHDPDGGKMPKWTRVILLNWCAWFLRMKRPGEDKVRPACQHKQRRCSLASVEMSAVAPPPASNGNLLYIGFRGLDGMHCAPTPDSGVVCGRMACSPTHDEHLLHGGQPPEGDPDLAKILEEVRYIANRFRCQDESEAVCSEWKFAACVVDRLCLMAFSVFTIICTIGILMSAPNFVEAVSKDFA

Rattus norvegicus [36] = species: Rattus norvegicus; experiment: Procognitive effect in rat assessed as working memories by novel object recognition test; format: functional; settings: read-out: MED
[37] = molecular target: Neuronal acetylcholine receptor subunit alpha-7 (Macaca mulatta, UniProt Q866A2); experiment: Agonist activity at wild type monkey alpha7 nAChR by whole cell patch clamp assay; format: functional
Chain of Neuronal acetylcholine receptor subunit alpha-7 (Macaca mulatta, UniProt Q866A2) (Q866A2 whole entry): as above

[38] = molecular target: T1, Neuronal acetylcholine receptor subunit alpha-7; experiment: Partial agonist activity at human alpha7 nAChR by whole cell patch clamp assay relative to acetylcholine; format: functional
Procedure, shortened: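 Human α7 nAChR expressed in Xenopus oocytes and in QM7 cells. Whole-cell patch-clamp recording. Agonist efficacy is given as % of the acetylcholine response, and EC50 is derived per expression system.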

T1 sequence (P36544 whole entry): as the sequence (Q866A2 whole entry) above, with Q5P, S193N, K208R, M395V, A398V counted along it

SMILES: O=C(CCCCN1CCCCC1)Nc1ccc(-c2cccnc2)cc1
- EC50 [1]: 350 nM

SMILES: c1cnc2c(c1)C[C@@]1(CN3CCC1CC3)O2 [AZD0328]
- Emax [2]: 58%
- Ki [3]: 12 nM
- EC50 [4]: 340 nM
- Ki [5]: 140 nM

SMILES: c1ccc2sc(CO[C@@H]3CN4CCC3CC4)cc2c1
- Ki [6]: 13 nM

SMILES: O=C(Nc1ccc(Br)cc1)OC1CN2CCC1CC2 (stereo not drawn)
- Ki [6]: 167 nM
- Activity [7]: 90%

SMILES: O=C(N[C@H]1CN2CCC1CC2)c1cc(Cl)cc2c1OCC2
- Ki [8]: 1 nM

SMILES: O=C(N[C@H]1CN2CCC1CC2)c1ccc2occc2c1
- IC50 [9]: 580 nM
- Ki [6]: 1.6 nM
- Ki [8]: 663 nM
- EC50 [1]: 43 nM

SMILES: O=C1O[C@]2(CN3CCC2CC3)CN1c1ccc2sccc2c1
- Ki [6]: 28 nM
- IC50 (Cytochrome P450 2D6): > 30000 nM

SMILES: c1ccc(-c2ccc(N3CC4CNCC4C3)cn2)cc1 (stereo not drawn)
- Ki [6]: 8.4 nM
- Ki [10]: 96 nM

SMILES: O=C(Oc1ccc(Br)cc1)N1CCN2CCC1CC2 [SSR180711]
- inhibition [11]: < 50%
- Intrinsic activity [12]: 36%
- EC50 [13]: 900 nM
- Intrinsic activity [14]: 51%

SMILES: O=C(N[C@H]1CN2CCC1CC2)c1ccc2ccsc2c1
- IC50 [9]: 188 nM
- Ki [6]: 2.1 nM
- Ki [8]: 174 nM
- EC50 [1]: 48 nM

SMILES: Cn1ccc2cc3c(cc21)CCN3C(=O)Nc1cccnc1
- EC50 [15]: 1500 nM
- fold change (FC) [16]: 8

SMILES: Cc1nc2nc(N3CCN4CCC3CC4)oc2cc1Cl
- Ki [6]: 3.2 nM
- Ki [8]: 244 nM
- EC50 [1]: 160 nM

SMILES: c1cc2cc(-c3ccc(O[C@H]4CN5CCC4CC5)nn3)ccc2[nH]1 [ABT-107]
- Emax [17]: 80%
- Ki [18]: 7 nM
- EC50 [19]: 50 nM
- inhibition [11]: 4%
- Ki [20]: 0.2 nM
- EC50 [21]: 50 nM
- Ki [22]: 0.2 nM
- Emax [23]: 80%

SMILES: COc1ccccc1-c1cccc2cc(C(=O)N[C@H]3CN4CCC3CC4)oc12
- Ki [24]: 60 nM
- EC50 [25]: 3000 nM
- EC50 [19]: 5500 nM

SMILES: O=C(N[C@H]1CN2CCC1CC2)c1ccc2cc[nH]c2c1
- EC50 [1]: 100 nM

SMILES: O=C(NCCCCN1CCCCC1)Nc1ccc(-c2ccccn2)cc1
- Selectivity ratio [26]: 5
- EC50 [1]: 130 nM

SMILES: O=C(N[C@@H]1CN2CCC1CC2)c1n[nH]c2ccccc12 [FACINICLINE]
- Ki [27]: 10 nM
- Ki [9]: 2 nM
- minimal effective dose (Rattus norvegicus [28]): 1 mg/kg
- IC50 [29]: 2.8 nM
- minimal effective dose (Rattus norvegicus [30]): 0.03 mg/kg
- IC50 [31]: 32.7 nM
- EC50 [19]: 800 nM
- EC50 [32]: 7700 nM
- Ki [33]: 6 nM
- minimal effective dose (Rattus norvegicus [34]): 1 mg/kg
- Emax [35]: 67%
- minimal effective dose (Rattus norvegicus [36]): 1 mg/kg
- EC50 [37]: 400 nM
- Activity [38]: 63%

SMILES: c1cnc2nc(N3CCN4CCC3CC4)oc2c1
- Ki [6]: 30.3 nM
- Activity [7]: 220%
- Ki [8]: 579 nM

SMILES: CN1CC2CN(c3ccc(-c4ccccc4)nc3)CC2C1 (stereo not drawn)
- Ki [6]: 9.6 nM
- Ki [10]: 28000 nM

From ChEMBL document CHEMBL2151039, “Discovery and development of α7 nicotinic acetylcholine receptor modulators” (J Med Chem, 2011)
